The test system of assay [1] is HL-60. In words: Concentration required to reduce cell number (HL-60 human promyelocytic leukemia cell line) on day 7 by 50%. Format: functional, cell-based. To be noted: HL-60, 168 h. In a few lines: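 HL-60 cells were grown in RPMI 1640 with 10% heat-inactivated FBS at 37 °C in humidified 10% CO2, resuspended at 10⁵/mL, and given drug. Drug was dissolved in DMSO, with at most 0.2% DMSO in the culture. Cells were counted by Coulter counter on day 7. IC50 is the concentration that reduced cell number by 50%. Values are from three experiments.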

In assay [2] the test system is HL-60. In words: Growth inhibitory activity against HL-60 human promyelocytic leukemia cell line relative to NSC-278214. Format: functional.

For the compound `CC(C)NC(=O)OCc1ccccc1COC(=O)NC(C)C`, the IC50 with HL-60 [1] is above 300000 nM. The Potency in the assay with HL-60 [2] is on record as below 0.005.
Consider `CC(C)NC(=O)OCc1c(COC(=O)NC(C)C)c(-c2ccc(F)cc2)n2c1SCC2`, for which the IC50 in the assay on HL-60 [1] came to 1600 nM. Besides, the Potency in the assay on HL-60 [2] worked out at 0.94.
Consider `CC(C)NC(=O)OCc1c(COC(=O)NC(C)C)c(-c2ccc(Cl)cc2)n2c1SCC2`, for which the IC50 in the assay with HL-60 [1] stood at 850 nM. This compound also came in with a Potency with HL-60 [2] of 1.76.
`CC(C)NC(=O)OCc1c(COC(=O)NC(C)C)c(-c2ccccc2)n2c1SCC2` registered an IC50 in the assay on HL-60 [1] of 1500 nM. Further, the Potency with HL-60 [2] worked out at 1.
`CC(C)NC(=O)OCc1c(COC(=O)NC(C)C)c(-c2ccc(Cl)c(Cl)c2)n2c1SCC2`: half-maximal inhibition in the assay on HL-60 [1] (IC50) was put at 1900 nM. In the assay on HL-60 [2], this compound gave a Potency of 0.79.
The corresponding values for `CC(C)NC(=O)OCc1c(COC(=O)NC(C)C)c(-c2ccc(Cl)c(Cl)c2)n2c1CCC2` are 1500 nM and 1.

For the origin of these results see ChEMBL document CHEMBL1124298, “Synthesis and antineoplastic activity of 5-aryl-2,3-dihydropyrrolo[2,1-b]thiazole-6,7-dimethanol 6,7-bis(isopropylcarbamates)” (J Med Chem, 1988).
